ChEMBL document CHEMBL1154626, “Novel, potent, and selective quinoxaline-based 5-HT(3) receptor ligands. 1. Further structure-activity relationships and pharmacological characterization” (J Med Chem, 2009)

Tests used:
[1] = target: T1, 5-hydroxytryptamine receptor 1A (Rattus norvegicus, UniProt P19327); experiment: Displacement of [3H]8-OHDPAT from 5HT1A receptor in rat hippocampus; assay type: tissue-based
T1 sequence (P19327 whole entry): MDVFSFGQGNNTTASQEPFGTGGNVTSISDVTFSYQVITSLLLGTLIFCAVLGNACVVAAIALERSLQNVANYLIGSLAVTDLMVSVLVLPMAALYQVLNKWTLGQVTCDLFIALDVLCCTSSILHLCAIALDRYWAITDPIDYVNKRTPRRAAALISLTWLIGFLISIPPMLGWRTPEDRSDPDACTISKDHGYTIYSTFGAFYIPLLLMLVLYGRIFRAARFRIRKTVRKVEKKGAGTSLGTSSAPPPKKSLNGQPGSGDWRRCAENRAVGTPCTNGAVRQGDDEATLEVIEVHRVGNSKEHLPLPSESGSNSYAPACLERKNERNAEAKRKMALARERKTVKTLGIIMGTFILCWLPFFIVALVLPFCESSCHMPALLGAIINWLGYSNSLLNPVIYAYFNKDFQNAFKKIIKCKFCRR

Rattus norvegicus = experiment: Plasma concentration in rat at 0.25 mg/kg, iv; assay type: ADME, organism-based; parameters: dose 0.25 mg/kg, route intravenous; conditions: in vivo, BLD = below limit of detection
Summary of the method: (§1)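 Rats dosed iv at 0.25–1 mg/kg and sacrificed 30 min after injection. Mean ± SEM of three animals. Brain/plasma ratio assumes 1 g tissue equals 1 mL water.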

D(2) dopamine receptor = D(2) dopamine receptor (Rattus norvegicus, UniProt P61169); experiment: Displacement of [3H]spiperone from dopamine D2 receptor in rat striatum
D(1A) dopamine receptor = D(1A) dopamine receptor (Rattus norvegicus, UniProt P18901); experiment: Displacement of [3H]SCH-23390 from dopamine D1 receptor in rat striatum
[2] = Ratio of drug level from brain to plasma in rat at 0.5 mg/kg, iv; assay type: ADME, organism-based; parameters: dose 0.5 mg/kg, route intravenous
Summary of the method: (§2)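 Rats given a single iv injection (0.25–1 mg/kg) and killed 30 min afterwards. Brain/plasma ratio calculated assuming 1 g tissue equals 1 mL water. Three animals per dose, mean ± SEM.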

[3] = target: 5-hydroxytryptamine receptor 2A (Rattus norvegicus, UniProt P14842); experiment: Displacement of [3H]ketanserin from 5HT2A receptor in rat cortex
[4] = target: T2, 5-hydroxytryptamine receptor 3A (Rattus norvegicus, UniProt P35563); experiment: Displacement of [3H]LY278584 from 5HT3 receptor in rat cortical homogenate; conditions: read-out: Ki
T2 sequence (P35563 whole entry): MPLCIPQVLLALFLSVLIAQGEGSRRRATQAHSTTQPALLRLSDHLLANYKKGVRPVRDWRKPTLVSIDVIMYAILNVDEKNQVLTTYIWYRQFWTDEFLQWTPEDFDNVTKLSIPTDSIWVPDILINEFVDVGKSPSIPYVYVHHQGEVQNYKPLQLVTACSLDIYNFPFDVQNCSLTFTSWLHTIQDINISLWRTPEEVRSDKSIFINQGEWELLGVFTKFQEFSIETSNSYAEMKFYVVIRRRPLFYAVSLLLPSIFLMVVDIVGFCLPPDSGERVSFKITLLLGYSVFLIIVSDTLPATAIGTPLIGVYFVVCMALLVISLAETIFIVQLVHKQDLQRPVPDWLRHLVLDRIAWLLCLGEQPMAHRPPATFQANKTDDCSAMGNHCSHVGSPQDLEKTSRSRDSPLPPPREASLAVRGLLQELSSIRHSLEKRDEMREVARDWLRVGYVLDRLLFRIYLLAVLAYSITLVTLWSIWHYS
Summary of the method: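 Rat cortical homogenate, competition against [3H]LY278584 binding. Ki is the concentration giving half-maximal inhibition of binding, as the mean ± S.E.M. of three determinations.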

Brain [5] = experiment: Drug level in rat brain at 1 mg/kg, iv; assay type: ADME, organism-based; parameters: dose 1 mg/kg, route intravenous; conditions: read-out: Drug uptake, in vivo; summary of the method: as §1
[6] = Ratio of drug level from brain to plasma in rat at 1 mg/kg, iv; assay type: ADME, organism-based; parameters: dose 1 mg/kg, route intravenous; summary of the method: as §2
[7] = target: T3, 5-hydroxytryptamine receptor 3A (Cavia porcellus, UniProt O70212); experiment: Antagonist activity at 5HT3 receptor in spontaneously beating guinea pig right atrium assessed as inhibition of serotonin-induced maximum response by noncompetitive binding assay; assay type: tissue-based, Cardiac atrium
T3 sequence (O70212 whole entry): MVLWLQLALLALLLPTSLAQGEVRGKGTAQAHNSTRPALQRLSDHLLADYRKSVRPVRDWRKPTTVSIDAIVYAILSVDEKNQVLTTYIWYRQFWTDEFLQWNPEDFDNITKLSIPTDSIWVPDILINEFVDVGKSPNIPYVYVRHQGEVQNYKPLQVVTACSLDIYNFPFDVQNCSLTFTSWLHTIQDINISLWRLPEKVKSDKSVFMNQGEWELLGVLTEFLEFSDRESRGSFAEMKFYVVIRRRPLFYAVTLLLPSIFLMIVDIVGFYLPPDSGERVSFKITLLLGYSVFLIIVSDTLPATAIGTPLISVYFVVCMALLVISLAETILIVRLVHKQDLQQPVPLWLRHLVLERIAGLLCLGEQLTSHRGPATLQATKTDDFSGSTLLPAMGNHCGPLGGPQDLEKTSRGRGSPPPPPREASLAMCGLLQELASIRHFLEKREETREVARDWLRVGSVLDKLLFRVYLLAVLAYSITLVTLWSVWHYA
Summary of the method: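 Spontaneously beating guinea pig right atria, exposed 30 min to test compound at 10 μM, followed by cumulative 5-HT log concentration-response curves versus control. Mean ± SEM of five to seven observations.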

Brain [8] = experiment: Drug level in rat brain at 0.5 mg/kg, iv; assay type: ADME, organism-based; parameters: dose 0.5 mg/kg, route intravenous; conditions: in vivo, read-out: Drug uptake; summary of the method: as §1
[9] = target: T4, Alpha-2A adrenergic receptor (Rattus norvegicus, UniProt P22909); experiment: Displacement of [3H]RX821002 from adrenergic alpha2 receptor in rat cortex
T4 sequence (P22909 whole entry): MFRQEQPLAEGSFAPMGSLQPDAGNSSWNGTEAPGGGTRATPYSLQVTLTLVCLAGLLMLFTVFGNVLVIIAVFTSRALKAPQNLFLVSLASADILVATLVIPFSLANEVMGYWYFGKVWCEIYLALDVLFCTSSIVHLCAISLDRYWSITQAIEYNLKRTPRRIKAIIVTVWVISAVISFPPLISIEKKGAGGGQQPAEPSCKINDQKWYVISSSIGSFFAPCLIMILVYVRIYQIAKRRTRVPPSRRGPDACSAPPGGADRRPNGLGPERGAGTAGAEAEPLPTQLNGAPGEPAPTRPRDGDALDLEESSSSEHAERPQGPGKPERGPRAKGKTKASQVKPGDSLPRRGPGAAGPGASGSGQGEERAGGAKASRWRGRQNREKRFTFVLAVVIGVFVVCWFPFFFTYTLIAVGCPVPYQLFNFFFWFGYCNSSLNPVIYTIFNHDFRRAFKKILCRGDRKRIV

[10] = target: 5-hydroxytryptamine receptor 4 (Cavia porcellus, UniProt O70528); experiment: Displacement of [3H]GR-113808 from 5HT4 receptor in guinea pig striatum
[11] = target: T3, 5-hydroxytryptamine receptor 3A; experiment: Agonist activity at 5HT3 receptor in voltage-stimulated guinea pig left atrium assessed as positive inotropic potency; assay type: functional, tissue-based, Cardiac atrium

D(2) dopamine receptor, sequence (P61169 whole entry): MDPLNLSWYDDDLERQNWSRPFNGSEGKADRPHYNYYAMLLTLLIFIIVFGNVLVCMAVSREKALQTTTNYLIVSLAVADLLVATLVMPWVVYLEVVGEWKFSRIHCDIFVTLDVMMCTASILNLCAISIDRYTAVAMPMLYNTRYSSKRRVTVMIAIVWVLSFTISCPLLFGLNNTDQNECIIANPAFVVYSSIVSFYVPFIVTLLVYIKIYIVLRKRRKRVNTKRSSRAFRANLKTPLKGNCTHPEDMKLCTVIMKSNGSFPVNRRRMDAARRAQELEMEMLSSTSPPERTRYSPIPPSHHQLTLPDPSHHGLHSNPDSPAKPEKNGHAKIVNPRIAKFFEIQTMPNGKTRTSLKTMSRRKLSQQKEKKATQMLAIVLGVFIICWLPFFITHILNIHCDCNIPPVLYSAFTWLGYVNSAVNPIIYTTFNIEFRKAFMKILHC
5-hydroxytryptamine receptor 4, sequence (O70528 whole entry): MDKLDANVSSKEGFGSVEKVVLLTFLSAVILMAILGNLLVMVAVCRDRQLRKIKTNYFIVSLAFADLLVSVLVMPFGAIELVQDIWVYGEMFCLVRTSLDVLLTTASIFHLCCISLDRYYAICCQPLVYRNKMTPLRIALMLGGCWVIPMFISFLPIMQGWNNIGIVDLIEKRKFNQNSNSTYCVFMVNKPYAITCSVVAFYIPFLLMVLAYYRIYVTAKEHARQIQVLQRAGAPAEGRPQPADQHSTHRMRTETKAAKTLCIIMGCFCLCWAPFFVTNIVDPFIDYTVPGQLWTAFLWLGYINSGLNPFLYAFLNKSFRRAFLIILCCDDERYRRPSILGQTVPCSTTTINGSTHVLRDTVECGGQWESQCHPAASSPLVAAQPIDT
5-hydroxytryptamine receptor 2A, sequence (P14842 whole entry): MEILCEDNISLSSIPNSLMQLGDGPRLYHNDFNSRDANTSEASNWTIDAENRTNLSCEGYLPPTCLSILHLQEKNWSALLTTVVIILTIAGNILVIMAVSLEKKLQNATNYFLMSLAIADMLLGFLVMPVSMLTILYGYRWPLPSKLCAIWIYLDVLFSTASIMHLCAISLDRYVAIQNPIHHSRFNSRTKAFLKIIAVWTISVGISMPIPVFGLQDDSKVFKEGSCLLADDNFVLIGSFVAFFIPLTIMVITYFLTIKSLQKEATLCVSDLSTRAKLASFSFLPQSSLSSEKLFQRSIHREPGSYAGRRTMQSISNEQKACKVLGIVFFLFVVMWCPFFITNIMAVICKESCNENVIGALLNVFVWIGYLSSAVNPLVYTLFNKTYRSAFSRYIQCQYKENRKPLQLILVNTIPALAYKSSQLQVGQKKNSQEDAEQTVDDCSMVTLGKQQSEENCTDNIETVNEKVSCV
D(1A) dopamine receptor, sequence (P18901 whole entry): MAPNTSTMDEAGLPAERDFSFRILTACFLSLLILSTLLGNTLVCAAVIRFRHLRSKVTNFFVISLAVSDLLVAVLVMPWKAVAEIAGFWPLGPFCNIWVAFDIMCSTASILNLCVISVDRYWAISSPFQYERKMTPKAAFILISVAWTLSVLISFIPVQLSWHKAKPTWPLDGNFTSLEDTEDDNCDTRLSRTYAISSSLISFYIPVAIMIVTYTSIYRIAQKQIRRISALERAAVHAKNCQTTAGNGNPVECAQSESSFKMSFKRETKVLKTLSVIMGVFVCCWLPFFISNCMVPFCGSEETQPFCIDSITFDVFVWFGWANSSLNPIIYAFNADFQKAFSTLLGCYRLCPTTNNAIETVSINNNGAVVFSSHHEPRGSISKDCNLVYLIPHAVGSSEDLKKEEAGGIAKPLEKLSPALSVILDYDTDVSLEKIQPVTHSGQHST

Structure (SMILES) | Ki [1] | Cp (Rattus norvegicus) | Ki (D(2) dopamine receptor) | Ki (D(1A) dopamine receptor) | Kp [2] | Ki [3] | Ki [4] | concentration (Brain [5]) | Kp [6] | IC50 ([7]; read-out: IC50) | concentration (Brain [8]) | Ki [9] | Ki [10] | IC50 [7] | EC50 [11]
Fc1ccc2c(c1)nc(N1CCN(Cc3cnc[nH]3)CC1)c1cccn12 | > 10 µM | BLD | > 10 µM | > 10 µM | 1.3 | > 10 µM | 0.68 nM | 210 nM | 1 | 270 nM | 90 nM | > 10 µM | > 10 µM | – | –
c1ccc(CN2CCN(c3nc4ncccc4n4cccc34)CC2)cc1 | – | – | – | – | – | – | 2.2 nM | – | – | – | – | – | – | Not Active | Not Active
